Screening data deposited in PubChem BioAssay by several laboratories.
T cruzi repl: inhibitors of intracellular T. cruzi growth, primary screen, luminescence, NIH3T3 host cells | actives 1.4% (n = 300,000) | inhibition, % (concentration not given with the values) | T. cruzi beta-gal in NIH3T3, 90 h;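 active means mean inhibition across valid replicates above about 55%, limit read from the data; inconclusive means mean below that limit but half or more replicates reach it; inactive means mean below it, under half of replicates reach it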;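 further: signal also drops with host cell toxicity which is not excluded here; higher percent means less beta-gal luminescence so fewer parasites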
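Assay system: NIH/3T3 fibroblasts plus reporter T. cruzi. Amount: NIH/3T3 cells, 5,000 per well. Buffer or medium: DMEM, 2% fetal bovine serum. Doses: compound pinned at 50 nL/well, DMSO. Schedule: ≥90 h infection period, 3 h prior cell attachment. Signal: luminescent β-galactosidase signal after 60 min lysis. Read-out: parasite load inhibition, %.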
Jurkat NFkB inh: inhibitors of induced NF-kB luciferase reporter, primary screen, TCR NF-kB activation inhibitor project, cell-based, luminescence, uHTS. Jurkat, PMA/ionomycin-induced NF-kB luciferase reporter. inhibition, % at 4 µM. actives 0.53% (n = 330,000). AID 435003, 2010; in the data active means inhibition above about 50%
HSF-1 act: HSF-1 activators, primary screen, NIH3T3-HGL cells, MG132 stress, luminescence, single point; NIH3T3-HGL HSF-1 luciferase reporter, 8 h; 100% = twice DMSO control signal; activation, % at 9 µM; actives 1.7% (n = 300,000); AID 504408, 2011;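 active means mean replicate activation of at least 50% with a set share of replicates each reaching 50%; inconclusive means only one of those two conditions met; inactive means mean below 50% and too few replicates reaching it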
697 NFkB inh: inhibitors of PMA/ionomycin-induced NF-kB reporter, 697 cells, primary screen, B-cell NF-kB inhibitor project, cell-based, luminescence, uHTS. 697 B-cell NF-kB luciferase reporter, 16 h. inhibition, % at 4 µM. actives 0.33% (n = 330,000); in the data active means inhibition above about 35%
GPR7 antag: GPR7 receptor antagonists, primary screen, cell-based, fluorescence, single concentration. Neuropeptides B/W receptor type 1 (Homo sapiens), P48145. GPR7-expressing cells, fluorescence antagonist assay. inhibition, % at 4.4 µM. actives 1.1% (n = 290,000); in the data active means inhibition above about 16%, passing the limit was not always enough;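 further: cells stimulated with the agonist NPW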
Target sequence (P48145 whole entry, looked up): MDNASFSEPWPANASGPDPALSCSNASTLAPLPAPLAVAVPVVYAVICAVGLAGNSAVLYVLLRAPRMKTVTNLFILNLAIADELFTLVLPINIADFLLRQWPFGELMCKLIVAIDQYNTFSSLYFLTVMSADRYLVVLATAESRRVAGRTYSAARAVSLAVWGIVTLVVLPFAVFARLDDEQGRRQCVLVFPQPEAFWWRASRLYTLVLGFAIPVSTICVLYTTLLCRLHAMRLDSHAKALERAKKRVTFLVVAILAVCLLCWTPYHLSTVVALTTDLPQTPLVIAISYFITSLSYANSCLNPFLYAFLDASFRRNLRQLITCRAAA
HSF1 inhib: HSF1 inhibitors in luciferase reporter cells, primary screen, cell-based, NIH3T3, luminescence; AID 2098, 2009; NIH3T3-HGL HSE-luciferase, MG132-induced, luminescence 8 h; hits give low values; actives 0.77% (n = 300,000); activity change, negative = inhibition, % at 7.5 µM (by protocol);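 active means more than half of replicate wells show activity change below -50%, luminescence cut by over half; inconclusive means some wells, but at most half, below -50%; inactive means no replicate well below -50%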;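 further: luciferase reports HSF-1 transcriptional activity via heat shock element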
GPR7 antag conf: GPR7 receptor antagonists, confirmation, cell-based, fluorescence, single concentration. shares compounds with GPR7 antag. inhibition, % at 4.4 µM. GPR7-expressing cells, calcium fluorescence antagonist mode. actives 52% (n = 2,400); in the data active means inhibition above about 24%;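 further: stimulated with the GPR7 agonist NPW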
MCHR1 antag: MCHR1 antagonists in cells, counter-screen for GPR7 antagonist project, cell-based, fluorescence, human; shares compounds with GPR7 antag; MCHR1-expressing cells, fluorescence antagonist assay; inhibition, % at 4.4 µM; actives 62% (n = 2,400); in the data active means inhibition above about 22%
Large screens that a line does not name were inactive (follow-up assays come after a bar, where shown). Hits are enriched below; roughly 4.8% of the tested compounds scored in any of these assays.

CCN1CCN(CCNC(=O)c2ccc(/C=C3/Sc4ccccc4N(Cc4ccccc4C)C3=O)cc2)CC1	GPR7 antag 26 (no result: Jurkat NFkB inh, 697 NFkB inh) | GPR7 antag conf 83 | MCHR1 antag 91
c1ccc(Nc2nc3ccccc3o2)cc1	none
CNC[C@H](Cc1ccccc1)NC[C@@H](Cc1cccc2ccccc12)NCCc1ccc(C)cc1	GPR7 antag 43, HSF1 inhib -91 | GPR7 antag conf 67 | MCHR1 antag 76
COc1ccc(C(CCNCc2ccc(F)cc2)c2ccc(F)cc2)cc1 (stereo not drawn)	GPR7 antag 38.6 | GPR7 antag conf 50.4 | MCHR1 antag 76.6
CCCCN(C)CC(O)Cn1cc(/C=C/C(=O)c2ccc(OCC)cc2)c2ccccc21 (stereo not drawn)	T cruzi repl 59, GPR7 antag 32 | GPR7 antag conf 36 | MCHR1 antag 55
O=C(Nc1ncccc1O)c1ccc(Oc2ccccc2)cc1	HSF-1 act 88, GPR7 antag 35 | GPR7 antag conf inactive | MCHR1 antag inactive
COc1ccc(-c2cc(C(=O)Nc3ccc(Cl)cc3Cl)c3ccccc3n2)cc1OC	none
COc1ccc(S(=O)(=O)N2CCN(C)CC2)cc1C(=O)Nc1ccccc1	none
COc1ccc(/C=C2\COc3ccccc3C2=O)c(OC)c1	none
c1ccc(-c2ccc(C3=Nn4c(Cn5nnc6ccccc65)nnc4SC3)cc2)cc1	none
COc1ccc(C(C(=O)NCC2CCCO2)N(C(=O)CNC(=O)c2ccco2)c2cc(C)ccc2C)cc1OC (stereo not drawn)	none
CN(Cc1ccc(C(F)(F)F)cc1)C(=O)C1CCC(=O)N(C2CC2)C1 (stereo not drawn)	none
O=C(COc1ccc([N+](=O)[O-])cc1)NCCC1=CCCCC1	GPR7 antag 29 | GPR7 antag conf 31 | MCHR1 antag inactive
Cc1nc2ccccc2n1CC(=O)NC(C)C1CC2CCC1C2 (stereo not drawn)	none
O=C(Oc1ccc2c(c1)OCO2)c1ccc(F)cc1Cl	HSF-1 act 63.1, GPR7 antag 22.1 | GPR7 antag conf inactive | MCHR1 antag inactive
CCOc1ccc(C(=O)NCC(=O)OCC(=O)N2CCCC2)cc1	none
Cc1cccc2cc(CN(Cc3ccco3)C(=O)Nc3cccc(C#N)c3)c(Cl)nc12	T cruzi repl 60, GPR7 antag 27 | GPR7 antag conf 39 | MCHR1 antag 61
Cc1cccc(OCC(=O)Nc2ccc3oc(=O)ccc3c2)c1	GPR7 antag 36.3 | GPR7 antag conf 32.6 | MCHR1 antag 36.1
CCOc1cc(N2CCOCC2)c(OCC)cc1NC(=O)c1ccc2ncsc2c1	none (no result: T cruzi repl, HSF-1 act, GPR7 antag, HSF1 inhib)
O=C(Nc1ccc(Cl)cc1)N1CCCN(Cc2ccc(F)cc2)C1	GPR7 antag 87.7 | GPR7 antag conf 43.2 | MCHR1 antag 41.8
Oc1ccc(-c2csc(-c3ccccc3)n2)cc1O	HSF-1 act 155.2, GPR7 antag 26.7 | GPR7 antag conf inactive | MCHR1 antag inactive
COc1ccccc1CCNC(=O)C(=O)NCC1OCCN1S(=O)(=O)c1ccc(F)cc1 (stereo not drawn)	GPR7 antag 28.2 | GPR7 antag conf inactive | MCHR1 antag inactive
CCOC(=O)C1CCCN(C(=O)c2ccc(-c3ccc([N+](=O)[O-])cc3)o2)C1 (stereo not drawn)	none (no result: GPR7 antag)
COC(=O)CSc1nnc(CCc2ccccc2)n1C	none
O=C(Cn1c2[n+](c3ccc(C(F)(F)F)cc31)CCCCC2)c1cccc([N+](=O)[O-])c1	none
O=C1Nc2cc(C(=O)NCCCN3CCOCC3)ccc2S/C1=C/c1ccccc1F	GPR7 antag 40 | GPR7 antag conf 33 | MCHR1 antag 28
O=S(=O)(c1ccc(OCC(O)CN2CCN(c3ccccc3)CC2)cc1)N1CCOCC1 (stereo not drawn)	GPR7 antag 25 | GPR7 antag conf inactive | MCHR1 antag inactive
O=S(=O)(Nc1ccc2c(c1)OCO2)c1cccs1	none
O=[N+]([O-])c1cccnc1NCCc1ccccc1	none
COc1cccc(NC(=O)c2nc(S(C)(=O)=O)ncc2Cl)c1	GPR7 antag 33 | GPR7 antag conf 42 | MCHR1 antag 33
COCCN=C1N[C@@H](c2ccc(Br)cc2)C(C(=O)OC)=C(C)N1Cc1ccccc1	GPR7 antag 49 | GPR7 antag conf 65 | MCHR1 antag 41
CC(Oc1ccccc1)C(=O)NNC(=O)c1ccccn1 (stereo not drawn)	none
Cc1ccccc1CSc1nnc([C@@H]2CCCN2)o1	none
COc1cc(-c2cc(-c3ccc(O)cc3)nc(N)c2C#N)ccc1O	none
NCCSc1c(-c2ccc(F)cc2)[nH]c2ccccc12	GPR7 antag 25 | GPR7 antag conf 41 | MCHR1 antag 38
COC(=O)c1ccc(NC(=O)c2nc(S(=O)(=O)Cc3cccc(C)c3)ncc2Cl)cc1	GPR7 antag 32, HSF1 inhib -86 | GPR7 antag conf 72 | MCHR1 antag 86
FC(F)C(F)(F)c1cc(-c2ccc(Cl)cc2)n[nH]1	GPR7 antag 30.1 | GPR7 antag conf 31.9 | MCHR1 antag 44.0
CC1CCN(C(=O)c2cc(S(=O)(=O)N3CCCCC3)c[nH]2)CC1	GPR7 antag 27 | GPR7 antag conf inactive | MCHR1 antag inactive
CN(C)S(=O)(=O)c1ccc(N2CCCC2)c(C(=O)NC(c2ccccc2)c2ccccc2)c1	GPR7 antag 25 | GPR7 antag conf 32 | MCHR1 antag 22
Cc1ccc(NC(=O)CSc2ncnc3ccccc23)cc1S(=O)(=O)N1CCCCC1	GPR7 antag 23 | GPR7 antag conf 58 | MCHR1 antag 63
COc1ccc2[nH]c3c(c2c1)CCN1C(=O)C(CC(=O)NC/C=C(\C)CCC=C(C)C)C[C@H](C(=O)N2CCOCC2)[C@@]31CCC1CCCC1 (stereo partly drawn)	none (no result: T cruzi repl, Jurkat NFkB inh, HSF-1 act, GPR7 antag, HSF1 inhib)
C=CC[C@H](CC(=O)OC(C)(C)C)C(=O)OC[C@@H]1CCCN1C(=O)[C@@H](CC=C)CC(=O)N[C@H](CO)Cc1ccccc1	none (no result: T cruzi repl, HSF-1 act, GPR7 antag, HSF1 inhib)
CN(Cc1ccccn1)C(=O)CC1C(=O)NCCN1Cc1cccc(Oc2ccccc2)c1 (stereo not drawn)	GPR7 antag 26 | GPR7 antag conf inactive | MCHR1 antag inactive
COc1cccc(/C=C/c2ccc3cccc(O)c3n2)c1OC	none
